Reference: ChEMBL document CHEMBL1773039, “Structure-Activity Study of Dihydrocinnamic Acids and Discovery of the Potent FFA1 (GPR40) Agonist TUG-469” (ACS Med Chem Lett, 2010)
Activity calls are given as the source filed them. No cut-off for these calls is given here.

Assays:
[1] = biological target: T1, Free fatty acid receptor 1 (Homo sapiens, UniProt O14842); test: Agonist activity at human FFA1 transfected in 1321N1 cells assessed as calcium mobilization by microplate assay; type: functional, cell-based
T1 sequence (O14842 whole entry): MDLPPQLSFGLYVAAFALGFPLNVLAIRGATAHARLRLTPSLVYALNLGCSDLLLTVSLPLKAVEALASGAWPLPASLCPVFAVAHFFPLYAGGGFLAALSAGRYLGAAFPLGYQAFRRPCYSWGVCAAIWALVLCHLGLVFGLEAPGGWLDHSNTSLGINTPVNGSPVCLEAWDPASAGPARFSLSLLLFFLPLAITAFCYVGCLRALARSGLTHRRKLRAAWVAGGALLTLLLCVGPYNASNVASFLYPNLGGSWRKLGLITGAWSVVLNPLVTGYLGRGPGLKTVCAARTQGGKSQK
Summary of the method: (§1)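 Calcium mobilization in hFFA1-expressing cells was measured as full concentration-response curves and reported as pEC50. Efficacy is % of the response to 10 μM of the reference agonist.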

[2] = biological target: T1, Free fatty acid receptor 1; test: Agonist activity at human FFA1 transfected in 1321N1 cells assessed as calcium mobilization by microplate assay relative to 10 uM TUG-20; type: functional, cell-based; summary of the method: as §1
[3] = biological target: T2, Peroxisome proliferator-activated receptor gamma (Homo sapiens) (UniProt P37231); test: Transactivation of human PPARgamma ligand binding domain transfected in mouse embryo fibroblasts assessed as renilla luciferase activity at 1 uM after 18 hrs by luminometry relative to 1 uM rosiglitazone
T2 sequence (whole entry): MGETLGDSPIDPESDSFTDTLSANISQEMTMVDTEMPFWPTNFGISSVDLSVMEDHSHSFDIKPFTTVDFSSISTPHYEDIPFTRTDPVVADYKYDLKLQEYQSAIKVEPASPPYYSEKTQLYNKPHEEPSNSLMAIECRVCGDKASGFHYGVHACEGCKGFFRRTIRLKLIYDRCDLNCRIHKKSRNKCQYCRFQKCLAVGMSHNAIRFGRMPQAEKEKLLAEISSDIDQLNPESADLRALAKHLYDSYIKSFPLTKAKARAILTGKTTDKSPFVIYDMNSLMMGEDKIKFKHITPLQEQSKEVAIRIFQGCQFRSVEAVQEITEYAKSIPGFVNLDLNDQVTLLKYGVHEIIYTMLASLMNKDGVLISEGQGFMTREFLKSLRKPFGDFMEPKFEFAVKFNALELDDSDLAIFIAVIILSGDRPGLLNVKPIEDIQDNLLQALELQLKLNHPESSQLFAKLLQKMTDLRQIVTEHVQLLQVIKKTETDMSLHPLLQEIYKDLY

Homo sapiens = species on record: Homo sapiens; test: Selectivity for human FFA1 over human PPARgamma
[4] = biological target: T2, Peroxisome proliferator-activated receptor gamma (Homo sapiens); test: Transactivation of human PPARgamma ligand binding domain transfected in mouse embryo fibroblasts assessed as renilla luciferase activity at 10 uM by luminometry relative to 1 uM rosiglitazone
[5] = Cytotoxicity in mouse embryo fibroblasts at 100 uM; type: cell-based; details: fibroblast
[6] = biological target: Free fatty acid receptor 2 (Homo sapiens) (UniProt O15552); test: Agonist activity at human GPR43 in HEK293 cells
Free fatty acid receptor 2 (Homo sapiens), sequence (O15552 whole entry, looked up): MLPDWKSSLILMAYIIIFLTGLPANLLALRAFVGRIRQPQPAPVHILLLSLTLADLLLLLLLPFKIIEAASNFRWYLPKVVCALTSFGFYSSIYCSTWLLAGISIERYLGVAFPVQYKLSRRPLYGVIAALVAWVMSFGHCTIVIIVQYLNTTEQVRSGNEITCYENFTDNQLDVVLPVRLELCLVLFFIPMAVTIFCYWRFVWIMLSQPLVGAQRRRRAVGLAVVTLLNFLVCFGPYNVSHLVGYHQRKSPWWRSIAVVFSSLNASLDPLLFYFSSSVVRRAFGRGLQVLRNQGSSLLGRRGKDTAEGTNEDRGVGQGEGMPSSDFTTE

[7] = biological target: Free fatty acid receptor 3 (Homo sapiens) (UniProt O14843); test: Agonist activity at human GPR41 in HEK293 cells
Free fatty acid receptor 3 (Homo sapiens), sequence (O14843 whole entry, looked up): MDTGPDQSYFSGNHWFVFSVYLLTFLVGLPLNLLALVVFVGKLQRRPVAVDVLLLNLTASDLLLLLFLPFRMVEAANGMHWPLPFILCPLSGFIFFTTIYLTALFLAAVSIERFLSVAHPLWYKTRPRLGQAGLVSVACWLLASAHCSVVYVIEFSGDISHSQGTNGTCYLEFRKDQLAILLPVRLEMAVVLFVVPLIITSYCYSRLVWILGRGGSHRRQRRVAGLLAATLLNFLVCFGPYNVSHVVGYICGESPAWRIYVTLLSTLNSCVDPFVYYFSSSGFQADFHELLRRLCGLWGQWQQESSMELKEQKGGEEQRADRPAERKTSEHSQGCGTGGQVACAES

[8] = biological target: T1, Free fatty acid receptor 1; test: Agonist activity at human FFA1 transfected in 1321N1 cells under serum-free condition up to 1 hr by dynamic mass redistribution optical biosensor assay; type: functional, cell-based
Summary of the method: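 hFFA1-transfected 1321N1 cells were exposed to a range of agonist concentrations. Label-free dynamic mass redistribution was tracked over time as the resonant wavelength shift (pm), a read-out of receptor activation. pEC50 was taken from concentration-response curves of this signal.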

[9] = biological target: T2, Peroxisome proliferator-activated receptor gamma (Homo sapiens); test: Transactivation of human PPARgamma ligand binding domain transfected in mouse embryo fibroblasts at 100 uM after 18 hrs analyzed by photinus and renilla luciferase activity by luminometry relative to 1 uM rosiglitazone
[10] = Induction of 12 mM glucose-stimulated insulin secretion in rat INS-1E cells at 10 uM after 1 hr by radioimmunoassay; type: functional
INS-1E = test: Induction of 2.8 mM glucose-stimulated insulin secretion in rat INS-1E cells at 10 uM after 1 hr by radioimmunoassay; type: functional, cell-based

| Structure (SMILES) | EC50 [1] | Efficacy [2] | Activity [3] | fold change (FC) (Homo sapiens) | Activity [4] | Activity [5] | Activity [6] | Activity [7] | Activity [8] | Activity [9] | Activity [10] | Activity (INS-1E) |
| --- | --- | --- | --- | --- | --- | --- | --- | --- | --- | --- | --- | --- |
| O=C(O)CCc1ccc(NCc2ccccc2-c2ccccc2)cc1 | 1070 nM | 97% | inactive | > 100 | 15% | Toxic | inactive | inactive | – | – | – | – |
| Cc1ccccc1-c1cccc(CNc2ccc(CCC(=O)O)cc2)c1 | – | 114% | inactive | > 100 | – | – | inactive | inactive | Active | 86% | 55% | inactive |
